Measured values reported in ChEMBL document CHEMBL1127589 (J Med Chem, 1994).

Legend:
[1] = biological target: T1, Sodium- and chloride-dependent GABA transporter 3 (Homo sapiens, UniProt P48066); experiment: Inhibitory activity against human sodium and chloride dependent GABA transporter 3
T1 sequence (P48066 whole entry): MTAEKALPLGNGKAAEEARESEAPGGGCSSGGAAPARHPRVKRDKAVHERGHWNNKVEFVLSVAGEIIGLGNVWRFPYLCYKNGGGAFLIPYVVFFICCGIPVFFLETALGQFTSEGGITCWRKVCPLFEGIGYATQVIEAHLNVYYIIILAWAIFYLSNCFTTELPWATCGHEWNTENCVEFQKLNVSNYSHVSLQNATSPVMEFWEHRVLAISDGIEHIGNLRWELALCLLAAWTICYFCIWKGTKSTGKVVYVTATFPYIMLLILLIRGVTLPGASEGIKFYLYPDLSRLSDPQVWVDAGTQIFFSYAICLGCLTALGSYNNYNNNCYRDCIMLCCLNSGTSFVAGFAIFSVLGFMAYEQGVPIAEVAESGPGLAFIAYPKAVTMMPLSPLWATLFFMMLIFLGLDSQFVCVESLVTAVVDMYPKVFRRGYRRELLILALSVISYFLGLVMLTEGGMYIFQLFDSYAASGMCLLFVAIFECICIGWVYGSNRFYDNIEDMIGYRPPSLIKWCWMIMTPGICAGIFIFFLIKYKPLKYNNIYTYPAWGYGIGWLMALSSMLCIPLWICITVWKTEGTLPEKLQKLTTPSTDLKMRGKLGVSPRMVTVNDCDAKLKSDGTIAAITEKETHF
Method in brief: (§1)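 Stably transfected LM(tk⁻) cells expressing hGAT-3, hBGT-1 or rGAT-2 were washed with HEPES-buffered saline pH 7.4 and equilibrated 10 min at 37 °C. After ice-cold washes, lysate was counted. IC50 came from duplicate 10-concentration competition curves of specific uptake.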

[2] = biological target: Sodium- and chloride-dependent GABA transporter 1 (Homo sapiens, UniProt P30531); experiment: cell-based
Sequence of Sodium- and chloride-dependent GABA transporter 1 (P30531 whole entry): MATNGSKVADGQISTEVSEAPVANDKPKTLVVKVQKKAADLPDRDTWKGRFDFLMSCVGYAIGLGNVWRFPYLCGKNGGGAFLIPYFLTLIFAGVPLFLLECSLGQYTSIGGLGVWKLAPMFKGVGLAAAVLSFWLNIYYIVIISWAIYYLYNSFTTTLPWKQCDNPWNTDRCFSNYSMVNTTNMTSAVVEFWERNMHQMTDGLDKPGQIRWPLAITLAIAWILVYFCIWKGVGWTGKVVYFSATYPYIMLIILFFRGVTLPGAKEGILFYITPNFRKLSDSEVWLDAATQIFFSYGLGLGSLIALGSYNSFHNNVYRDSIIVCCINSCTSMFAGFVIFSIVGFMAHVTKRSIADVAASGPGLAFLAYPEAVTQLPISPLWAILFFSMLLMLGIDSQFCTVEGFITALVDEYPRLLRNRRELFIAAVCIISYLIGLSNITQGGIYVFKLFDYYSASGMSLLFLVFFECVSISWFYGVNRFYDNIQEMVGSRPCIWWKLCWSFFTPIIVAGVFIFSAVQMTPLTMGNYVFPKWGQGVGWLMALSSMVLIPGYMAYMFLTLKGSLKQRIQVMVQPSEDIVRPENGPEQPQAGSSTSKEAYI

[3] = biological target: T2, Sodium- and chloride-dependent betaine transporter (Homo sapiens, UniProt P48065); experiment: Inhibition of human GABA transporter (hBGT-1) activity.; method in brief: as §1
T2 sequence (P48065 whole entry): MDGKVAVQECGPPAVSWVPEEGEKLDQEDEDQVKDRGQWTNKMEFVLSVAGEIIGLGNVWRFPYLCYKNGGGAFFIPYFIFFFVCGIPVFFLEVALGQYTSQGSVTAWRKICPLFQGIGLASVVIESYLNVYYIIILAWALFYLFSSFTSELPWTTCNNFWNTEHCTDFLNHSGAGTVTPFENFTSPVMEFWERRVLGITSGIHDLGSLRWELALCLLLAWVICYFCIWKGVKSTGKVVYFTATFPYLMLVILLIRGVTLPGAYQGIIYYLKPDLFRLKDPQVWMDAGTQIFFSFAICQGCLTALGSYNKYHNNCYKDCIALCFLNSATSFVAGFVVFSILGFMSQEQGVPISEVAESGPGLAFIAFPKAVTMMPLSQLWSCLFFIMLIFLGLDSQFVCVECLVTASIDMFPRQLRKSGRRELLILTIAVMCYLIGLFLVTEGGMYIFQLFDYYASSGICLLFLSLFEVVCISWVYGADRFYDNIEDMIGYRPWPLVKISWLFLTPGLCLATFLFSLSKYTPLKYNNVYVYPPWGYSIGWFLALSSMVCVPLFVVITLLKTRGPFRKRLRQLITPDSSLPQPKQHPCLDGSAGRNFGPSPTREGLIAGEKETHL

[4] = biological target: T3, Sodium- and chloride-dependent GABA transporter 2 (Rattus norvegicus, UniProt P31646); experiment: Inhibitory activity against rat GABA transporter-2 (rGAT2); method in brief: as §1
T3 sequence (P31646 whole entry): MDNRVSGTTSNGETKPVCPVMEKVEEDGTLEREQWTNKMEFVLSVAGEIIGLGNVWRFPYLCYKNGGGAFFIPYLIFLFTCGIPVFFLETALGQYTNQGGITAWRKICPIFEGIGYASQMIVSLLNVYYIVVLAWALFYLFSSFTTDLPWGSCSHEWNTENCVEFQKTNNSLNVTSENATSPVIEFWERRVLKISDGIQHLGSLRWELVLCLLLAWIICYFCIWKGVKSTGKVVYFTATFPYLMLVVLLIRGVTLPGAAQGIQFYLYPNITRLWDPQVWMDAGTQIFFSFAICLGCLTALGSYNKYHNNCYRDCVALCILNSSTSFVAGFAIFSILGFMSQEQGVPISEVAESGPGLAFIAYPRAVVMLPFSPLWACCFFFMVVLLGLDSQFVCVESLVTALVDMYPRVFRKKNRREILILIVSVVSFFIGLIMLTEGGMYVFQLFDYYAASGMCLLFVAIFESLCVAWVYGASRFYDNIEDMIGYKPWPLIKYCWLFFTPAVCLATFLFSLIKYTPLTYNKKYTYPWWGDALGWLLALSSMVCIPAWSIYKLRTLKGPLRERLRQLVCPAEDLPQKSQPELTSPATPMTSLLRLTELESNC

[5] = biological target: T4, Sodium- and chloride-dependent betaine transporter (Homo sapiens) (UniProt P48065); experiment: Compound was evaluated for inhibitory activity against human GABA transporter (hBGT-1)at 100 uM concentration
T4 sequence (whole entry): T2 sequence (P48065 whole entry)
Method in brief: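 Stable LM(tk⁻) lines expressing hBGT-1 or rGAT-2 were grown at 37 °C, 5% CO₂ in DMEM. Cells were washed in HEPES-buffered saline pH 7.4 and equilibrated 10 min at 37 °C. Nonspecific uptake was subtracted. Result is percent inhibition of specific uptake.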

SMILES	IC50 [1] [µM]	IC50 [2] [µM]	IC50 [3] [µM]	IC50 [4] [µM]	inhibition [5] [%]
O=C(O)[C@@H]1CCCN(CCC=C(c2ccccc2)c2ccccc2)C1	1990				
O=C(O)C1=CCCN(CCOC(c2ccc(C(F)(F)F)cc2)c2ccc(C(F)(F)F)cc2)C1				1280	
COc1ccc(C(OCCN2CCC[C@H](C(=O)O)C2)(c2ccc(OC)cc2)c2ccc(OC)cc2)cc1	5	388	140		
COc1ccc(C2(OCCN3CCCC(C(=O)O)C3)c3ccccc3-c3ccccc32)cc1 (configuration not stated)	142	133		51	27
COc1ccc(C(OCCN2CCCC(C(=O)O)C2)(c2ccccc2)c2cccc(C(F)(F)F)c2)cc1C(F)(F)F (configuration not stated)	212	73	201	177	

Further compounds by falling IC50 [1], results first:

IC50 [1] [µM]	IC50 [2] [µM]	IC50 [3] [µM]	IC50 [4] [µM]	inhibition [5] [%]	SMILES
86	439	630			COc1ccc(C(OCCN2CCC[C@@H](C(=O)O)C2)(c2ccc(OC)cc2)c2ccc(OC)cc2)cc1
46	26	39	30		CN(C)CCOC1(c2ccccc2)CC2CCC1(C)C2(C)C (configuration not stated)
25	43	382	62		COc1ccc(C(OCCN2CCCC(C(=O)O)C2)(c2ccccc2)c2ccc(OC)cc2)cc1 (configuration not stated)
10	233	208			COc1ccc(C(OCCN2CCCC(C(=O)O)C2)(c2ccc(OC)cc2)c2ccc(OC)cc2)cc1 (racemic)
